According to ChEMBL document CHEMBL4396876, “Antisulfatase, Osteogenic, and Anticancer Activities of Steroid Sulfatase Inhibitor EO-33 in Mice” (J Med Chem, 2019):

What was measured:
[1] = Lipophilicity, log P of the compound; assay type: physicochemical; details: octanol/water
[2] = Plasma concentration in Balb/c mouse at 2 mg/kg, sc administered as single dose using MC/EtOH formulation measured at 1 hr by LC-MS/MS analysis; assay type: ADME, organism-based
How it was run: (§1)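 Female Balb/c mice, fasted 8 h with free water, given a single dose in 0.1 mL vehicle: EO-33 dissolved in EtOH, then aqueous 0.4% methylcellulose added to a final 8% EtOH. Sacrificed under isoflurane at 1, 3, 7, 12 and 24 h (2–3 mice/group). Cardiac blood collected into K-EDTA and plasma stored at −80 °C. LC-MS/MS on 100 µL plasma. AUC0-24h taken from the five time points.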

[3] = Plasma concentration in Balb/c mouse at 30 mg/kg, sc administered as single dose using MC/EtOH formulation measured after 7 hrs by LC-MS/MS analysis; assay type: ADME, organism-based; how it was run: as §1
[4] = Plasma concentration in Balb/c mouse at 30 mg/kg, po administered via gavage as single dose using MC/EtOH formulation measured after 7 hrs by LC-MS/MS analysis; assay type: ADME, organism-based; how it was run: as §1

logP [1]: 4.02
concentration at 1 h [2]: 0.681 µg/mL
concentration at 7 h [3]: 0.53 µg/mL
concentration at 7 h [4]: 0.075 µg/mL
SMILES: Cc1ccc(CN(Cc2ccc(C(=O)N3CCc4ccc(OS(N)(=O)=O)cc4C3)cc2)Cc2ccco2)s1
